Compound activity: PubChem BioAssay, Broad Institute
DYRK1A inh = rat Dyrk1A kinase inhibitors, primary screen, biochemical, single point, plate reader; Dual specificity tyrosine-phosphorylation-regulated kinase 1A (Rattus norvegicus), Q63470; ADP-Glo luminescence, NFATc1 peptide; inhibition, % at 12.5 µM; 310,000 tested, 0.43% active; in the data active means inhibition above about 50%
ALR H2O2 inh = inhibitors of human ALR sulfhydryl oxidase, primary screen, biochemical, H2O2 detection, HRP-luminol luminescence, single point. FAD-linked sulfhydryl oxidase ALR (Homo sapiens), P55789. purified ALR, DTT oxidation. inhibition, % (test concentration not listed). 290,000 tested, 3.8% active;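 active means mean replicate inhibition above about 79%, with every replicate also reaching it, limit read from the data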
Target sequence (P55789 whole entry, looked up): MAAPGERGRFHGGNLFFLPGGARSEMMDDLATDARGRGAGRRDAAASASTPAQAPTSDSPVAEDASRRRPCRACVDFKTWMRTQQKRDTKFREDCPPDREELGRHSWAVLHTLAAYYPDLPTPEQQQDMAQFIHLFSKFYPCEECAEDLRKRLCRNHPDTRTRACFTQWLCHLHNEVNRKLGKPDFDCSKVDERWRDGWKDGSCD
CAL PDZ FP-1 = untagged CAL PDZ binding inhibitors, primary screen, biochemical, fluorescence polarization, HTS | Golgi-associated PDZ and coiled-coil motif-containing protein (Homo sapiens), Q9HD26 | purified CAL PDZ, TMR-peptide fluorescence polarization, 1 h | inhibition, % at 24.9 µM | 300,000 tested, 0.92% active | AID 602252, 2012;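 active means mean inhibition of at least 30% with at least half of replicates also reaching 30%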
CAL PDZ FP-2 = CAL PDZ peptide-binding inhibitors, primary screen, biochemical, fluorescence polarization, Cer-tagged CAL PDZ, HTS. 330,000 tested, 0.02% active. inhibition, % at 20 µM. purified CAL PDZ, TMR-peptide fluorescence polarization, 1 h. Golgi-associated PDZ and coiled-coil motif-containing protein (Homo sapiens), Q9HD26. AID 504414, 2011;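 active means highest replicate inhibition of at least 40%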
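Test system: purified CerCALP PDZ construct; Compound dosing: one concentration, 20 µM compound; Also added: TMR-labelled reporter peptide T*-PRC34 bound in PDZ groove; Read-out: inhibition from polarization loss; Controls: unlabelled peptide and DMSO controls; Signal: FP readout, S and P plane fluorescence; Incubation: 1 h at RT.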
Rtt109 HAT inh = inhibitors of C. albicans Rtt109/Vps75 HAT, primary screen, biochemical, ThioGlo CoA-SH fluorescence, plate reader; 330,000 tested, 0.16% active; purified Rtt109/Vps75, 4 h; inhibition, % at 34.9 µM;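 active means inhibition of at least 50% in every replicate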
Target sequence (Q5AAJ8 whole entry, looked up): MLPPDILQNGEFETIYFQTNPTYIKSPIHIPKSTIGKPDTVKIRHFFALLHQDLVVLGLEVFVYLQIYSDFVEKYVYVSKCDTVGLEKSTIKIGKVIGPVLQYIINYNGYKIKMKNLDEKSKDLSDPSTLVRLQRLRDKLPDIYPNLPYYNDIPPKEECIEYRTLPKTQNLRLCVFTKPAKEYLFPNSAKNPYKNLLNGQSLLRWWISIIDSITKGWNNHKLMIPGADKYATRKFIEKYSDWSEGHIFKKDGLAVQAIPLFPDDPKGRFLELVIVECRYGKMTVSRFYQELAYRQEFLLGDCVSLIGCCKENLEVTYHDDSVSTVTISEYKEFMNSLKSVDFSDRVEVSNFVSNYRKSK
A number is an active result; i = inactive; ? = inconclusive; nt = no result given; ! = a repeat was not active. Rows were chosen to be rich in hits. Some 4.3% of all compounds tested hit in one or more screens of this group.

SMILES	DYRK1A inh	ALR H2O2 inh	CAL PDZ FP-1	CAL PDZ FP-2	Rtt109 HAT inh
COc1ccc(N2CCN(C(=O)CCNC(=O)Cn3ccc4ccccc4c3=O)CC2)cc1	nt	85.3	i	i	i
Cc1ccc(NC(=O)COC(=O)[C@H](C)NC(=O)c2ccccc2)cc1S(=O)(=O)N1CCOCC1	i	i	i	i	i
CCOc1ccc(Br)cc1CNc1ccc2c(c1)OCCO2	i	nt	i	i	i
CN(C)C(CNC(=O)c1ccc(-c2ccccc2)cc1)c1ccccc1 (stereo not drawn)	i	i	i	i	i
Cc1cc(C)cc(NC(=S)Nc2ccccn2)c1	i	97.2	i	i	i
COc1ccc(CNC(=O)CN(c2cc(C)cc(C)c2)S(=O)(=O)c2c(C)noc2C)cc1	i	?	nt	i	i
CCOC(=O)c1c(S(=O)(=O)N2CCCCC2C)c(C)n(C)c1C (stereo not drawn)	i	i	i	i	i
CCOc1ccc(-n2c(Cc3cc(=O)[nH]c(=O)[nH]3)nnc2SC(C)C)cc1	i	i	i	i	i
Cc1ccc(C)c(NC(=S)N/N=C/C(C)c2ccccc2)c1 (stereo not drawn)	i	nt	i	i	i
CNc1nnc(CSc2nc3ccccc3s2)s1	i	98.8	i	i	i
Cn1cc(Cl)c(C(=O)OCC(=O)Nc2ccc(S(N)(=O)=O)cc2)n1	i	nt	i	i	i
CCc1ccc(NC(=S)NCc2ccccc2)cc1	nt	nt	49	i	i
C/C(=N\Nc1ccccn1)c1ccc(OC(F)F)cc1	i	89	i	i	i
Oc1ccc(/C=N/N=C(c2ccccc2)c2ccccc2)c(O)c1O	i	98.5	i	i	i
Cc1cc(N)n(-c2ccc(S(N)(=O)=O)cc2[N+](=O)[O-])n1	i	i	76	i	i
NNC(=O)c1csc(-c2ccc(C(F)(F)F)cc2Cl)n1	nt	93	i	i	i
CCCCCCOc1ccc(/C(N)=N/O)cc1	i	99	i	i	i
Cc1cccc(/C=C/c2nc3ccccc3c(=O)[nH]2)c1	i	i	nt	i	i
S=c1[nH]ncn1NCc1ccc(Cl)cc1Cl	i	89	i	i	i
CCCC(=O)C1=C(c2ccccc2)C(C#N)(C#N)C(C#N)=C1N	i	99	i	i	i
Cc1ccc(-n2[nH]c(=O)c(-c3ccccn3)c2C)cc1	i	i	i	i	i
COc1ccc(C2CN=NC23CCCc2ccccc2C3=O)cc1 (stereo not drawn)	i	i	57	i	i
CCOc1ccc(/C=C/C(=O)c2c(O)cc(C)oc2=O)cc1	i	95	i	i	i
COc1ccc2c(/C=C/c3cc[n+](C)cc3)c[nH]c2c1	i	i	i	i	i
Cn1c(C(=O)N2CCN(c3ncccn3)CC2)cc2c(=O)n(C)c3ccccc3c21	i	i	nt	i	i
SMILES	DYRK1A inh	ALR H2O2 inh	CAL PDZ FP-1	CAL PDZ FP-2	Rtt109 HAT inh
COc1ccc(CC(=O)NCc2n[nH]c(=S)n2C)cc1	nt	97	i	nt	i
O=C(Nc1cc(Cl)ccc1Cl)N1CCN(C(=O)Nc2cc(Cl)ccc2Cl)CC1	i	nt	i	i	i
Oc1[nH]c2ccccc2c1N=Nc1nncc2ccccc12	i	nt	51.8	i	i
Cc1c(NC(=O)CSc2ccccc2F)c(=O)n(-c2ccccc2)n1C	i	i	i	i	i
Cc1ccn2c(NC3CCCCC3)c(-c3cccc(-c4cccc(Cl)c4)c3)nc2c1	i	nt	i	i	i
S=C(Nc1ccc(N2CCOCC2)cc1)Nc1ccc2snnc2c1	i	95	i	i	nt
O=C(O)c1cccc2c(-c3ccccc3)c(-c3ccccc3)[nH]c12	i	98	i	i	i
O=C(NCc1ccccc1)c1nccnc1CO	i	nt	i	i	i
COC(=O)c1cc(NC(=O)CC2NCCNC2=O)cc(C(=O)OC)c1 (stereo not drawn)	i	i	i	i	i
CC(=O)OCC(=O)C1(O)CCC2C3CC(F)C4=CC(=O)CCC4(C)C3C(O)CC21C (stereo not drawn)	i	nt	86	i	i
Cc1nnc(SCC(=O)Nc2ccc(N3CCOCC3)cc2)n1Cc1ccccc1	i	99	nt	i	i
O=C(c1cc2ccccc2o1)N1CCN=C1SCc1cccnc1	i	98.6	i	nt	i
Cc1ccc(-n2ncc(Cl)c2C(=O)NC2CC2)cc1	i	i	59	i	i
CCc1[nH]nc(C(=O)N2CCCC(Nc3ccc(C(C)C)cc3)C2)c1C (stereo not drawn)	i	95	i	i	i
O=c1c2ccccc2oc2cc(Br)ccc12	i	nt	89	i	i
COc1cccc2cc(-c3csc(CCn4nc(C)cc4C)n3)c(=O)oc12	i	97.8	nt	i	i
O=S(=O)(Nc1ccc(N2CCCCC2)cc1)c1cccc2cccnc12	i	98.0	i	i	i
CC(=O)Nc1ccc(S(=O)(=O)Nc2nccs2)cc1	i	i	i	i	i
C=CCn1c(SCC(=O)/C(C#N)=C(\C)N)nc2sc(CC)cc2c1=O	i	i	40!	i	i
Cc1ccc(C2C(C#N)=C(N)Oc3cc(C)oc(=O)c32)o1 (stereo not drawn)	i	i	i	i	i
O=C1NC2(CCCCC2)C(=O)N1Cc1ccc([N+](=O)[O-])cc1	i	i	i	i	i
O=C(Cn1c(=O)oc2cc(S(=O)(=O)N3CCc4ccccc43)ccc21)NC1CCCC1	i	96	nt	i	i
Cc1ccc(C(=O)NNC(=S)NC(=O)c2ccccc2)cc1	i	i	i	i	i
Cc1ccc(S(=O)(=O)N(C)CC(=O)NCCCc2ccccc2)cc1	i	nt	nt	i	i
CCc1cc(C(=O)c2ccccc2OC)c(N)s1	i	93.2	i	i	nt
SMILES	DYRK1A inh	ALR H2O2 inh	CAL PDZ FP-1	CAL PDZ FP-2	Rtt109 HAT inh
Cc1ccc(-n2[nH]c(=O)c3cccnc32)cc1	i	96.7	nt	i	i
CC1=NN2C(=N)/C(=C\c3ccc(SCc4ccccc4)o3)C(=O)N=C2S1	i	nt	55	i	i
COc1cc(CNCc2ccncc2)cc(OC)c1OC	nt	nt	nt	i	i
CCOC(=O)C1CCN(Cc2cnc(Oc3ccc(N)cc3)s2)CC1	i	98	nt	i	i
CC(C)c1nc(SCC(=O)Nc2nc3c(s2)CCCC3)c2ccccc2n1	i	98.3	i	i	i
Cc1ccc(S(=O)(=O)NNC(=S)Nc2ccc(Cl)cc2)cc1	i	?	i	i	i
CC(C)C(NS(=O)(=O)c1cccc2nsnc12)C(=O)NC1CCCCC1C (stereo not drawn)	i	i	nt	i	i
COc1cccc(NC(=O)CCNS(=O)(=O)c2ccc3c(c2)CC(C)N3C(=O)C2CC2)c1 (stereo not drawn)	i	i	nt	i	i
CCN(CC)c1ccc2cc(C#N)c(=O)oc2c1	i	i	i	i	i
